# HNF4A DNA FP – change in binding of human HNF4 alpha to DNA. activity change, % at 10 µM. AID 1224865. HNF4a-FITC DNA binding, fluorescence polarization, 1 h. 360,000 compounds, 0.3% hits; in the data active = activity change above about 30%, passing the limit was not always enough
# TPT1 inh – inhibitors of Candida albicans tRNA 2'-phosphotransferase TPT1; AID 1962; inhibition, % at 5 µM; 300,000 compounds, 0.81% hits; recombinant caTPT1, FP RNA substrate dephosphorylation;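 active = inhibition above the mean of all tested compounds plus 3 SD, set per screening campaign, cut at about 24% in these data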;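 note: plate controls were DMSO alone for no effect and ferristatin control at 100 nM for full effect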
# IDE cell inh – inhibits human insulin-degrading enzyme in HEK cells; AID 434962; P14735; FAbetaB cleavage, fluorescence polarization; 320,000 compounds, 0.41% hits; inhibition, % at 5.59 µM;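 active = percent inhibition above the average of all tested compounds plus 3 SD, set per screening campaign, cut at about 16% in these data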;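 note: IDE supplied by intact live HEK cells; FP after avidin binding of uncleaved biotin substrate so inhibition keeps polarization high; 0% = DMSO wells and 100% = 60 µM reference IDE inhibitor Ii1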
# IDE act – activators of human insulin-degrading enzyme in cells. 340,000 compounds, 0.073% hits. AID 493087. P14735. activation, % at 5.96 µM. HEK cells, FAbeta-B cleavage, fluorescence polarization; 0% vehicle, 100% cell-free pure enzyme wells;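 active = activation above the mean of all tested compounds plus 3 SD, set per screening campaign, cut at about 17% in these data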
# CSN inh – blocks human CSN-mediated cullin deneddylation; Purified CSN, SCF-Nedd8-OG deneddylation, fluorescence polarization; inhibition, % at 12.5 µM; 360,000 compounds, 0.38% hits; Q92905;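 active = pattern-corrected inhibition above about 35%, with an unprinted fluorescence ratio check between 0.5 and 1.5, limit read from the data, passing the limit was not always enough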;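 note: 0% = enzyme with substrate and 100% = substrate without enzyme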
# Target sequence (Q92905 whole entry, looked up, one chain of several): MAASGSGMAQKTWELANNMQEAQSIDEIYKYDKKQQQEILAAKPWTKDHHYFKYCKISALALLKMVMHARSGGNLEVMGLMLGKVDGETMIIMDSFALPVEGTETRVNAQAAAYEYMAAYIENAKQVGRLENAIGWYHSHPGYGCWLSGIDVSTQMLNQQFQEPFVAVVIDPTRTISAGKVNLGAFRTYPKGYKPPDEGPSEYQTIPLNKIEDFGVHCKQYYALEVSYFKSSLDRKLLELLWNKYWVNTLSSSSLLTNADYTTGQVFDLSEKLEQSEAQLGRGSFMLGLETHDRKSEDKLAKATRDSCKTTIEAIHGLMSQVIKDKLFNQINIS
#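 Test system: purified human Csn5 enzyme expressed in HEK293T cells. Amount: 0.24 nM enzyme. Reagent: SCFSkp2-Nedd8OG substrate at 10 nM final. Schedule: 90 min incubation of compound, enzyme and substrate at room temperature. Detection: fluorescence polarization. Read-out: % inhibition of substrate cleavage by Csn5.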
# IDE cell inh cf – confirmation of human insulin-degrading enzyme inhibitors in cells; 1,200 compounds, 51% hits; HEK cells, FAbetaB cleavage, fluorescence polarization; inhibition, % at 5.59 µM; shares compounds with IDE cell inh;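 active = mean inhibition across triplicate wells above the cutoff set by the earlier primary insulin-degrading enzyme screen, cut at about 16% in these data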;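 note: 0% = DMSO wells and 100% = 60 µM reference IDE inhibitor Ii1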
# HEK293 tox – counter-screen for IDE inhibitors: cytotoxicity in HEK cells | 1,200 compounds, 28% hits | AID 449730 | shares compounds with IDE cell inh | HEK293 cytotoxicity, ATP luminescence | inhibition, % at 5.59 µM; in the data active = inhibition above about 22%;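 note: 0% = vehicle wells and 100% = reference cytotoxic drug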
# FP fluor counter – fluorescent artifact in IDE inhibitor FP assay. FP counterscreen for fluorescent artifacts, IDE probe project. 30 tested, under 10 active. IC50, µM. shares compounds with IDE cell inh; call rule not given here
# Starred values were filed as active, the others as inactive; x = no result shown. Hits are enriched below; roughly 1.4% of the tested compounds scored in any of these assays.
SMILES,HNF4A DNA FP,TPT1 inh,IDE cell inh,IDE act,CSN inh,IDE cell inh cf,HEK293 tox,others
COc1ccc(Cn2cc(CN(C)C3CN(Cc4cn(Cc5ccc(OC)cc5)nn4)S(=O)(=O)C3)nn2)cc1 (stereo not drawn),9,x,x,x,2,x,x,
COCCCNC(=O)c1cccs1,-3,-2,-2,2,-3,x,x,
CCCNC(=O)C1(C)CCN(Cc2ccc(C)c3ccccc23)C1 (stereo not drawn),-2,x,x,x,-5,x,x,
COC(=O)c1cccc(-n2sc3ccccc3c2=O)c1,-1,x,68*,-23,-6,37*,45*,
CCCS(=O)(=O)NC(=O)C1(C)CCCN(C(=O)c2ccccc2OC(F)(F)F)C1 (stereo not drawn),-3,x,x,x,3,x,x,
Fc1ccc2[nH]c3c(NCc4ccccc4)ncnc3c2c1,-6,-1,88*,-24,1,67*,59*,
COc1cccc2sc(Nc3nc4ccc(NC(C)=O)cc4s3)nc12,28,0,24*,-16,27,7,117*,
CS(=O)(=O)Nc1nc2n(n1)C(c1ccccc1)C=C(c1ccc(Br)cc1)N2 (stereo not drawn),-52,-100,63*,-64,-37,79*,7,
COc1cccc2sc(Nc3nc(-c4ccncc4)cs3)nc12,1,4,17*,-8,0,4,61*,
COc1ccc(N/C=C/C(=O)C(F)(F)F)cc1,-1,1,-1,3,-13,x,x,
CCCc1cc(C(=O)Nc2ccc(C(=O)c3ccc(F)cc3)cc2)n(C)n1,0,-2,4,-5,-6,x,x,
CCN(CC)CCC12CC(C)OC1=Nc1ccccc1NC2=O (stereo not drawn),-3,x,x,x,-4,x,x,
CCOC1=C/C(=C/c2c(N)n3nc(CC(=O)N4CCCC4)sc3nc2=O)C=CC1=O,13,8,30*,-88,20,39*,12,
CC(=O)Nc1ccc(S(=O)(=O)N2CCC(C(=O)N[C@@H](C)C(=O)NC3CCCC3)CC2)cc1,-2,1,1,-3,-1,x,x,
O=C(Nc1ccn(C2CCC(CO)O2)c(=O)n1)c1ccccc1 (stereo not drawn),0,x,x,x,2,x,x,
C/C(=N/NC(=O)c1cc(-c2cccc([N+](=O)[O-])c2)n[nH]1)c1cccc(O)c1,1,3,4,-4,5,x,x,
Cc1cccc(N2CCN(C(=O)CCCn3c(=O)c4cccn4c4cccnc43)CC2)c1C,10,-2,25*,-11,-1,7,23*,
Cc1cccc(N2CCN(C(=O)C3CCC(CNS(=O)(=O)c4cccs4)CC3)CC2)c1C (stereo not drawn),-1,-2,21*,-9,-1,3,52*,
COc1ccc(S(=O)(=O)N2CCC[C@H]2C(=O)N2CCC[C@H]2C(=O)N[C@@H](C)c2ccccc2)cc1C,0,x,x,x,-5,x,x,
Cn1c(N)c(C(=O)CSc2nc(N)cc(N)n2)c(=O)n(C)c1=O,-1,-1,21*,-32,1,8,9,
O=C(/C=C/c1ccc(Cl)cc1)NC(=S)Nc1ccc(NC(=O)c2ccco2)cc1,0,1,43*,-20,-1,17*,77*,
CCNc1nnc(CSc2nc3ccccc3s2)s1,3,0,17*,-7,0,9,8,
NC(Cc1ccc(F)cc1)c1csc(Nc2ccc(C(=O)c3ccccc3)cc2)n1 (stereo not drawn),3,x,x,x,3,x,x,
Cc1cccc(C(=O)NCC(=O)OC(C)C(=O)Nc2ccc(Cl)cn2)c1 (stereo not drawn),1,2,16*,1,2,0,12,
COC1=C/C(=C/c2c(N)n3nc(CC(=O)N4CCCC4)sc3nc2=O)C=CC1=O,17,13,24*,-45,15,126*,15,
SMILES,HNF4A DNA FP,TPT1 inh,IDE cell inh,IDE act,CSN inh,IDE cell inh cf,HEK293 tox,others
Cc1cc(/C=C2\C(=N)N3C(SCc4ccccc4)=NSC3=NC2=O)c(C)n1Cc1ccccc1,17,6,-1,8,5,x,x,
CC(=O)Oc1c(-c2ccco2)oc2ccccc2c1=O,-4,-3,77*,-95,8,104*,8,
CCCCNC(=O)c1ccc2nc(CC)c(N(CC)CCOC)n2c1,2,x,x,x,0,x,x,
CN(C)c1nc(SCC(=O)Nc2ccc(Cl)c(Cl)c2)nc(N2CCOCC2)n1,-4,-4,23*,-56,4,9,27*,
CC(C)(C)C1CCC2(CC1)C(C#N)=C(SCC(=O)Nc1ccccc1)NC(=O)C2C#N (stereo not drawn),-2,5,5,6,3,x,x,
CCOC(=O)C1(C(=O)OCC)NC(=O)CC1C(C)C (stereo not drawn),-1,x,x,3,2,x,x,
CCOc1ccc(CCNC(=O)CCC(=O)c2cccs2)cc1OCC,3,x,2,-1,-3,x,x,
CCCc1cc(C(=O)Nc2ccc(C(=O)c3ccccc3)cc2)n(C)n1,-1,-3,19*,-11,-1,4,23*,
CN(C)c1ccc(/C=C2\Oc3ccc(C#Cc4cccc(N)c4)cc3C2=O)cc1,146,x,44*,-49,80,49*,15,
CCOC(=O)C[C@@H]1OC[C@H](Cc2ccccc2)N1S(=O)(=O)c1ccc(C)cc1,-1,x,x,x,-4,x,x,
Cn1ncc2c(Nc3ccc4ccccc4c3)ncnc21,-9,-3,32*,-58,-1,4,10,
Nc1c(/C=C2/C=CC(=O)C(O)=C2)c(=O)nc2sc(CC(=O)N3CCCCC3)nn12,-24,2,15,-26,83,x,x,
C=CCNc1ncnc2c1[nH]c1ccc(C)cc12,2,4,30*,-18,-10,15,35*,
O=C(/C=C/c1ccc(-c2ccccc2)o1)c1ccccc1,2,13,0,-4,4,x,x,
O=c1[nH]c2ccccc2c(O)c1O,-1,-1,62*,-47,5,65*,18,
CCCCCN(C(=O)CCC(=O)OCC(=O)c1ccc(C(C)CC)cc1)c1c(N)n(CCCC)c(=O)[nH]c1=O (stereo not drawn),4,2,17*,-4,0,10,13,
COCCNc1ncnc2c1[nH]c1ccccc12,-3,-1,18*,-13,3,6,18,
CCc1cccc(NC(=O)CCCCCC2NC(=O)NC2C)c1 (stereo not drawn),1,-2,22*,-17,-3,14,11,
COc1cc(/C=N/Nc2nc3ccccc3[nH]2)cc(OC)c1O,1,-4,18*,-1,-5,1,24*,
